Assay outcomes from PubChem.
STAT1 inh: inhibitors of IFN-gamma induced STAT1 signaling. inhibition, % at 5.5 µM. AID 920. NIH 3T3 STAT1-luciferase reporter, luminescence. hit rate 0.35% among 200,000;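 active = inhibition above a set limit, the mean inhibition across all tested compounds plus 3 SD, cut at about 34% in these data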;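 note: 0% = IFN-gamma with DMSO and 100% = IFN-gamma with 300 µM nifuroxazide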
STAT3 act: increases IL-6 driven STAT3 reporter signal; hit rate 0.91% among 190,000; AID 871; activation (% of control), % at 5.6 µM; U3A cells, IL-6 STAT3-luciferase reporter, luminescence; 100% = signal with IL-6 EC80 alone;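 active = activation above the screen-wide mean of compound activation plus 3 SD, cut at about 130% in these data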;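 note: 0% = background luminescence of wells with medium and substrate only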
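Test system: Human STAT1-deficient U3A cells with stable STAT3-luciferase reporter | Also added: Interleukin-6, 33 ng/mL | Timing: Compound pre-incubation 1 h before IL-6, then 6 h stimulation at 37 °C | Technique: Luciferase reporter luminescence | Read-out: Percent of IL-6-only median luminescence | Benchmarks: IL-6-only wells as 100% reference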
Pf gamet viab: kills late stage P. falciparum gametocytes | AID 743093 | inhibition, % at 10.9 µM | hit rate 0.065% among 150,000 | P. falciparum stage V gametocytes, ATP luminescence, 24 h;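 active = inhibition above the mean plus 3 SD of compounds within the control limits, set per campaign, cut at about 38% in these data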;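 note: 0% = DMSO wells and 100% = medium only without gametocytes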
STAT1 activator: increases IFN-gamma driven STAT1 reporter signal; NIH 3T3 STAT1-luciferase reporter, luminescence; 100% = IFN-gamma alone, no compound; activation (% of control), % at 5.5 µM; hit rate 2.6% among 200,000;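 active = activation above the screen-wide mean activation plus 3 SD, cut at about 130% in these data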;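 note: raw ratio to IFN-gamma control signal so 100% means no change and 0% no light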
APP 5'UTR act: APP 5'UTR luciferase reporter activation; hit rate 1% among 190,000; SH-SY5Y APP 5'UTR luciferase reporter, luminescence; zero percent = DMSO vehicle wells; AID 1276; activation, % at 2 µM;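 active = activation above a set limit, based on mean plus 3 SD of controls, cut at about 140% in these data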
NF-kB expr up: raises NF-kB expression in human neuronal cells. fold change at 12.5 µM. NF-kB reporter expression; stronger effect = higher value. hit rate 1.6% among 190,000. AID 1239; in the data active = fold change above about 3.3
STAT1 activ conf: confirmation of STAT1 signaling activators; NIH 3T3 STAT1-luciferase reporter, IFN-gamma potentiation, luminescence; 100% = IFN-gamma EC80 alone, no compound; hit rate 97% among 1,200; activation (% of control), % at 5.7 µM; AID 1262; shares compounds with STAT1 activator;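 active = activation above a set limit carried over from the earlier primary STAT1 screen, cut at about 140% in these data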;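 note: simple ratio to median IFN-gamma plus DMSO wells so 0% means no light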
NFkB act: NF-kappaB activation in STAT1 activator counter-screen | shares compounds with STAT1 activator | HEK293T NF-kB luciferase reporter, TNF-alpha stimulated, luminescence; 100% = TNF-alpha with vehicle only | activation (% of control), % at 5.7 µM | hit rate 43% among 1,200 | AID 1306;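 active = activation above the mean of solvent-only control wells plus 3 SD, set per campaign, cut at about 130% in these data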;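 note: TNF-alpha given at a submaximal dose yielding about 80% of full reporter signal; values are well signal over median control so 100% means no change and 0% no light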
STAT3 act STAT1c: counter-screen for STAT1 activators: human STAT3 activation. hit rate 46% among 1,200. U3A cells STAT3-luciferase reporter, IL-6, luminescence; cells lack STAT1; 100 = IL-6 alone, no compound effect. shares compounds with STAT1 activator. activation (% of control), % at 5.7 µM;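 active = activation above the solvent-only control well mean plus 3 SD, set per plate batch, cut at about 110% in these data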;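 note: 0% = no luminescence and 100% = median IL-6 plus DMSO wells; higher means more STAT3 reporter activation so hits are non-selective activators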
* marks the source's active call; other numbers are inactive results; nt = not tested or not shown. Shown are actives, neighbours in structure and some others; about 3.9% of the full set was active somewhere.

SMILES	STAT1 inh	STAT3 act	Pf gamet viab	STAT1 activator	APP 5'UTR act	NF-kB expr up	STAT1 activ conf	NFkB act	STAT3 act STAT1c
CC(C)NS(=O)(=O)c1ccc(OCC(=O)N2CCN(C)CC2)cc1	1	98	nt	99	-4	1.2	nt	nt	nt
COC(=O)C1=C(c2c(C)noc2C)C[C@@H]2CC[C@H]1N2C(=O)NC1CCCCC1	nt	nt	0	nt	nt	nt	nt	nt	nt
COC(=O)C1=C(c2ccc(OC(F)(F)F)cc2)C[C@@H]2CC[C@H]1N2C(=O)N1CCCC1	nt	nt	10	nt	nt	nt	nt	nt	nt
N=C1c2ccccc2CN1CC(=O)c1ccccc1	-91	106	8	182*	143*	7.8*	154*	130	119*
O=c1c2ccccc2nc(/C=C/c2ccc([N+](=O)[O-])o2)n1-c1ccc(O)cc1	-246	81	6	326*	-80	1.6	175*	154*	101
CCN1CCC(NCC2CCCCC2)CC1	nt	nt	-6	nt	nt	nt	nt	nt	nt
CN1C2CCC1/C(=C/c1ccccn1)C(=O)/C2=C\c1ccccn1	-118	57	-7	209*	-95	0.47	477*	252*	57
Nc1ccccc1C(=O)OCC(=O)N1CCc2ccccc21	-57	97	nt	154*	13	2.2	168*	116	97
CC(=O)Nc1ccccc1C(=O)OCC(=O)c1ccc2c(c1)OCCO2	-83	110	3	175*	77	0.63	203*	120	116*
Cc1nc2ccccc2c(=O)n1/N=C/c1cc(Br)cc(Br)c1O	nt	nt	9	nt	nt	nt	nt	nt	nt
c1ccc2c(CN3CCCCCC3)c[nH]c2c1	-2	100	19	100	20	1.5	nt	nt	nt
CC(=O)Nc1ccccc1C(=O)OCc1ccc(F)cc1	-83	104	8	175*	6	0.97	125	109	97
